Compound activity: PubChem, The Scripps Research Institute Molecular Screening Center
HCV core dimer: HCV core protein dimerization inhibition | TR-FRET GST/Flag-core106 dimerization, 1536-well | inhibition, % at 5 µM | hit rate 0.33% among 300,000;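 active = inhibition above the mean of all tested compounds plus 3 SD, set per screening campaign, cut at about 45% in these data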
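test system = GST/Flag-tagged HCV core106 proteins | probe or stimulus = Eu donor and XL665 acceptor anti-tag antibodies | times = compound-protein-antibody incubation 4 h at 22.5 °C | signal = TR-FRET, excitation 340 nm, emission 617 and 671 nm | measure = percent inhibition of core106 dimerization signal | controls = wells lacking GST-core106 and wells with excess unlabelled core106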
UHRF1 binding: UHRF1 methyl-DNA binding inhibition | Q96T88 | inhibition, % at 4.4 µM | hit rate 0.75% among 370,000 | UHRF1 binding to methylated oligo, TR-FRET | AID 687016;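 also: UHRF1 SRA domain binding a hemimethylated CpG hairpin DNA probe; 0% = median of test compound wells and 100% = reference inhibitor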
MBD2 inh: inhibitors of human MBD2 binding to methylated oligonucleotide; TR-FRET; hit rate 0.31% among 370,000; inhibition, % at 4.4 µM; Q9UBB5; in the data active = inhibition above about 13%
Target sequence (Q9UBB5 whole entry, looked up): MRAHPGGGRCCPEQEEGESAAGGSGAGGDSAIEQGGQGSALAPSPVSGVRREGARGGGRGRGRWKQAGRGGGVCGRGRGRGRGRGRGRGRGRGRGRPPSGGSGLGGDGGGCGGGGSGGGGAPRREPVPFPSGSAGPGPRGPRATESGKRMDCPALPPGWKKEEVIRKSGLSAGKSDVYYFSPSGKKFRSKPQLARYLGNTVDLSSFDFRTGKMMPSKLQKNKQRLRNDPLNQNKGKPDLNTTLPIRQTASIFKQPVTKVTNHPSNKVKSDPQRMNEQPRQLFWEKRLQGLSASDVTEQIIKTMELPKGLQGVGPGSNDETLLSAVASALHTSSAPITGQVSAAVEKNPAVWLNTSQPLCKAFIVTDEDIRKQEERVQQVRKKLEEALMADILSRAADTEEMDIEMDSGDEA
TDP2 inh: TDP2 (human) inhibition, absorbance primary screen | recombinant TDP2, T5PNP hydrolysis, p-nitrophenol absorbance 415 nm | inhibition, % at 12.8 µM | hit rate 0.34% among 370,000 | O95551;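 active = inhibition above the mean of all tested compounds plus 3 SD, set per campaign, cut at about 25% in these data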;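 also: 0% = DMSO with enzyme and 100% = buffer with substrate but no TDP2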
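Assay system: recombinant human TDP2 / Reagent: T5PNP substrate at 5 mM, a TopII-DNA adduct mimic / Measured by: epi absorbance from released p-nitrophenol / Evaluation: % inhibition relative to enzyme-containing and enzyme-free wells / Control set: enzyme-free and DMSO wells / Replicates: each compound tested once, singlicate / Schedule: enzyme reaction with compound for 2 h at 37 °C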
LEDGF integ inh: blocks HIV-1 LEDGF/p75-dependent DNA integration | TR-FRET IN-LEDGF/p75 DNA integration, Eu/Cy5 | inhibition, % at 3.7 µM | hit rate 0.64% among 370,000 | AID 743269;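 active = inhibition above the screen-wide mean plus 3 SD, cut at about 13% in these data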;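 also: signal is the Cy5 over europium emission ratio at 671 and 618 nm; 0% = plate median of compound wells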
UHRF1 ctr MBD2: counter-screen for MBD2 inhibitors: human UHRF1 methylated DNA binding inhibitors | hit rate 25% among 1,000 | shares compounds with MBD2 inh | AID 720530 | UHRF1 binding to methylated oligonucleotide, TR-FRET | inhibition, % at 4.4 µM;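 also: UHRF1 SRA domain binding a labeled hemimethylated CpG hairpin DNA; 0% = vehicle only and 100% = reference inhibitor with vehicle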
MBD2 DBD conf: MBD2-DBD methyl-DNA binding inhibition, TR-FRET confirmation | inhibition, % at 4.4 µM | hit rate 26% among 1,000 | AID 720531 | shares compounds with MBD2 inh | TR-FRET MBD2-DBD binding to methylated oligonucleotide; in the data active = inhibition above about 14%
* = called active by the depositor. The list is not random: actives were taken first. Their share in the collection is about 1.8%. Rule as the data show it, unless noted: active = inhibition above about 21%; inactive = the rest.

For CC(C)C1Nc2ccc(S(N)(=O)=O)cc2C2C=CCC21 (configuration not stated) the results were HCV core dimer 1.3, UHRF1 binding -5.9, MBD2 inh -1.6, TDP2 inh -4.6 and LEDGF integ inh 0.0.
COC(=O)C12C=C3CC(C)=C3C(=O)N1Cc1[nH]c3ccccc3c1C2 (configuration not stated) was read as UHRF1 binding -5.3, MBD2 inh -4.2, TDP2 inh -8.1 and LEDGF integ inh 3.9.
`COC(=O)[C@@]1(C(C)C)N=C(c2cc(OC)c(OC)c(OC)c2)[C@]2(O1)C(=O)N(Cc1cn(Cc3ccccc3)nn1)c1ccc(F)cc12` gave UHRF1 binding 16.2, MBD2 inh 13.8*, TDP2 inh 0.1, LEDGF integ inh -2.7, UHRF1 ctr MBD2 11.8 and MBD2 DBD conf 6.0.
C=CCOC(=O)N[C@H](c1ccc2ccccc2c1)[C@H](C)/C=C/CC(=O)OC was read as UHRF1 binding -0.4, MBD2 inh 1.1, TDP2 inh 4.5 and LEDGF integ inh -1.2.
For Oc1c(Cl)cc(Cl)cc1C=Nc1ccc(N2CCOCC2)cc1 the results were HCV core dimer 2.0, UHRF1 binding 2.6, MBD2 inh 2.9, TDP2 inh 22.2 and LEDGF integ inh 5.8.
Screening CC(C)CCN(C)C1CCN(C(=O)Nc2ccc3c(c2)OCO3)CC1 returned UHRF1 binding 0.6, MBD2 inh 0.3, TDP2 inh -10.7 and LEDGF integ inh -0.9.
Screening O=C(NCc1ccccc1Cl)C1CCN(S(=O)(=O)N2CCCCC2)CC1 returned HCV core dimer 1.2, UHRF1 binding 24.8*, MBD2 inh 19.6*, TDP2 inh 1.9, LEDGF integ inh -0.7, UHRF1 ctr MBD2 4.2 and MBD2 DBD conf 0.8.
O=C(CSCc1ccccc1)Nc1ccc(F)c(F)c1 was read as HCV core dimer -13.9, UHRF1 binding -0.4, MBD2 inh 16.2*, TDP2 inh 3.9, LEDGF integ inh -1.1, UHRF1 ctr MBD2 8.4 and MBD2 DBD conf 4.7.
For CCCSc1nc(C)c2cc(C)cc(C)c2n1 the results were HCV core dimer 0.1, UHRF1 binding 2.7, MBD2 inh 7.6, TDP2 inh -6.6 and LEDGF integ inh 1.7.
For N#Cc1c(-c2ccccc2Cl)c2c([nH]c1=O)-c1ccccc1OC2 the results were HCV core dimer 5.3, UHRF1 binding 1.8, MBD2 inh 20.6*, TDP2 inh -8.4, LEDGF integ inh 1.9, UHRF1 ctr MBD2 4.2 and MBD2 DBD conf 2.5.
For CN1C2=N[C@@H](c3ccccc3)CC(=O)N2/C(=C\c2ccccc2)[C@H]1c1ccccc1 the results were UHRF1 binding 31.2*, MBD2 inh 22.0*, TDP2 inh -12.6, LEDGF integ inh 11.5, UHRF1 ctr MBD2 9.0 and MBD2 DBD conf 7.7.
CCOC(=O)C1CCN(C(=O)CSc2ccccc2)CC1 was read as HCV core dimer 2.0, UHRF1 binding 2.5, MBD2 inh 6.2, TDP2 inh 6.4 and LEDGF integ inh -0.3.
CC1=NOC(=O)/C1=C\c1ccc(-c2cccc(Cl)c2)o1 was read as HCV core dimer 16.6.
`Cc1cccc(C(=O)NC(=O)Nc2c(C)cc(C)nc2C)c1` gave HCV core dimer 2.2, UHRF1 binding 24.3*, MBD2 inh 13.7*, TDP2 inh -1.4, LEDGF integ inh -0.3, UHRF1 ctr MBD2 3.8 and MBD2 DBD conf 4.3.
`CCOC(=O)C1=C(COC(=O)C2CC(=O)N(c3ccc(C)cc3)C2)NC(=O)NC1C` (configuration not stated) gave HCV core dimer -2.3, UHRF1 binding 36.8*, MBD2 inh 14.2*, TDP2 inh -1.7, LEDGF integ inh 5.2, UHRF1 ctr MBD2 2.4 and MBD2 DBD conf 0.5.
Screening CC(=O)Cn1nnc2sc3c(c2c1=O)CCC(C(C)(C)C)C3 (configuration not stated) returned HCV core dimer 2.9, UHRF1 binding 3.4, MBD2 inh 0.5, TDP2 inh -3.6 and LEDGF integ inh -5.6.
`Cn1c(SCc2ccc(Cl)cc2)nnc1-c1ccc2nonc2c1` gave HCV core dimer -2.4, UHRF1 binding 3.7, MBD2 inh 21.1*, TDP2 inh 3.0, LEDGF integ inh -1.7, UHRF1 ctr MBD2 7.3 and MBD2 DBD conf 2.7.
Cc1ccc(-n2c(SCC(=O)Nc3ccccc3-c3ccccc3)nnc2-c2cccnc2)cc1 was read as UHRF1 binding 0.9, MBD2 inh -0.8, TDP2 inh -5.7 and LEDGF integ inh 4.5.
`O=C1c2ccccc2C(=O)c2c(NCCCN(CCO)CCO)cccc21` gave UHRF1 binding 36.4*, MBD2 inh 55.8*, TDP2 inh -14.6, LEDGF integ inh -2.5, UHRF1 ctr MBD2 56.9* and MBD2 DBD conf 59.2*.
Screening C=CCN1[C@H](C#N)[C@@H](c2ccc(C#Cc3cccc(OC)c3)cc2)[C@H]1CO returned UHRF1 binding 17.4, MBD2 inh 14.8*, TDP2 inh 8.8, LEDGF integ inh -2.0, UHRF1 ctr MBD2 5.4 and MBD2 DBD conf 8.1.
Screening CN1C2=N[C@@H](c3ccc4ccccc4c3)CC(=O)N2/C(=C\c2ccccc2)[C@H]1c1ccccc1 returned UHRF1 binding 28.4*, MBD2 inh 14.1*, TDP2 inh -2.1, LEDGF integ inh 1.7, UHRF1 ctr MBD2 19.9 and MBD2 DBD conf 11.8.
For O=C1CCCN1CC(O)CS(=O)(=O)Cc1ccc(Cl)c(Cl)c1 (configuration not stated) the results were HCV core dimer 1.6, UHRF1 binding 4.1, MBD2 inh 15.7*, TDP2 inh -16.7, LEDGF integ inh -1.3, UHRF1 ctr MBD2 6.8 and MBD2 DBD conf 3.4.
C=C(C)C(=O)Nc1cccc(C2=NOC3(C2)C[C@H](C(N)=O)N(C(=O)COc2ccc(Cl)cc2)C3)c1 (some centres not stated) was read as HCV core dimer -202.7, UHRF1 binding 69.4*, MBD2 inh 51.2*, TDP2 inh -0.6, LEDGF integ inh 16.2*, UHRF1 ctr MBD2 87.8* and MBD2 DBD conf 69.4*.
Screening Cc1nnc(NC(=O)CC(C)c2ccccc2)s1 (configuration not stated) returned HCV core dimer 6.8, UHRF1 binding 0.7, MBD2 inh 1.8, TDP2 inh -2.5 and LEDGF integ inh -2.4.
O=C(CSc1nc2[nH]c(=O)cc(O)c2s1)Nc1nncs1 was read as UHRF1 binding 2.3, MBD2 inh 22.6*, TDP2 inh 15.9, LEDGF integ inh -2.9, UHRF1 ctr MBD2 7.5 and MBD2 DBD conf 2.8.
Cc1ccc(NC(=O)CSc2nc3[nH]c(=O)cc(O)c3s2)c(Br)c1 was read as UHRF1 binding -1.4, MBD2 inh 64.3*, TDP2 inh -5.3, LEDGF integ inh 6.9, UHRF1 ctr MBD2 5.7 and MBD2 DBD conf 2.4.
Screening CC(C)NC(=O)N[C@H]1C[C@@H]2O[C@H](CO)CC[C@@H]2O[C@@H]1CCc1ccc(-c2ccc(F)cc2)cc1 returned UHRF1 binding 5.5, MBD2 inh 1.1, TDP2 inh 5.5 and LEDGF integ inh -1.7.
`CCOC(=O)CC[C@H]1CC[C@]2(CCCN(C(=O)c3ccco3)C2)O1` gave UHRF1 binding 2.1, MBD2 inh 4.9, TDP2 inh -1.4 and LEDGF integ inh -3.7.
